Experimental data published in ChEMBL document CHEMBL5325428 (Eur J Med Chem, 2023).

Tests used:
[1] = test system: Feline infectious peritonitis virus; test: Antiviral activity against FIPV 1146 infected in CRFK cells assessed as inhibition of viral replication incubated for upto 168 hrs by TCID50 method; assay type: functional, organism-based; details: Alphacoronavirus 1, 1146, CRFK
How it was run: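 Crandell-Rees feline kidney cells infected with FIPV-1146; test compounds added to the medium at various concentrations. EC50 was fitted from the dose-dependent inhibition curve with a variable slope. Values are mean ± SD.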

[2] = target: chymotrypsin (Homo sapiens, UniProt P17538+P40313+Q6GPI1+Q99895); test: Inhibition of human chymotrypsin; assay type: toxicity
How it was run: (§1)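 Commercial purified human proteases were assayed following the manufacturers' procedures. IC50 values are mean ± SD.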

[3] = Cytotoxicity against human HEK293T cells assessed as reduction in cell viability incubated for 72 hrs by CytoTox 96 nonradioactive assay; assay type: toxicity, cell-based, HEK-293T
[4] = target: Cathepsin D (Homo sapiens, UniProt P07339); test: Inhibition of human Cathepsin D; assay type: toxicity; how it was run: as §1
[5] = target: Prothrombin (Homo sapiens, UniProt P00734); test: Inhibition of human thrombin; assay type: toxicity; how it was run: as §1
[6] = target: Procathepsin L (Homo sapiens, UniProt P07711); test: Inhibition of human Cathepsin L; assay type: toxicity; how it was run: as §1
[7] = target: T1, Cathepsin G (Homo sapiens, UniProt P08311); test: Inhibition of human Cathepsin G; assay type: toxicity; how it was run: as §1
T1 sequence (P08311 whole entry): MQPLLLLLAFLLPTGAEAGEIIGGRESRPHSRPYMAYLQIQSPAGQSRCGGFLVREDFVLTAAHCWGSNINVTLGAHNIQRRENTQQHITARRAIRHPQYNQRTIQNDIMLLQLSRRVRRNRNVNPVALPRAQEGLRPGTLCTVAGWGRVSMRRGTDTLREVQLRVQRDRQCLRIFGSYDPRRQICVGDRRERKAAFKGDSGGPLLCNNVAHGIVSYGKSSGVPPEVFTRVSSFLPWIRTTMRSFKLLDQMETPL

[8] = target: Cathepsin B (Homo sapiens, UniProt P07858); test: Inhibition of human Cathepsin B; assay type: toxicity; how it was run: as §1
[9] = target: T2, Neutrophil elastase (Homo sapiens, UniProt P08246); test: Inhibition of human neutrophil elastase; assay type: toxicity; how it was run: as §1
T2 sequence (P08246 whole entry): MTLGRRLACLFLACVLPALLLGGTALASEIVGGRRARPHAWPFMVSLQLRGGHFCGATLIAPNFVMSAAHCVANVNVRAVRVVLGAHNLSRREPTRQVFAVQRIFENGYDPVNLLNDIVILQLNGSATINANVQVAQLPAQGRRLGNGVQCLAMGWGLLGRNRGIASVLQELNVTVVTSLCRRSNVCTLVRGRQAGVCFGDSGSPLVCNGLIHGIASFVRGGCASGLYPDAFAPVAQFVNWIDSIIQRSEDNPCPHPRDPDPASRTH

[10] = target: Replicase polyprotein 1ab (Severe acute respiratory syndrome coronavirus 2, UniProt P0DTD1); test: Inhibition of N-terminal His6-tagged full length SARS-CoV-2 3CLpro using FAM-SAVLQ as substrate preincubated with enzyme for 1 hr followed by susbtrate addition and measured after 1 hr by FRET assay
[11] = test system: SARS-CoV-2; test: Antiviral activity against SARS-CoV-2 Wuhan-HU-1 infected in HEK293T cells assessed as inhibition of viral replication incubated for 30 hrs by luciferase reporter gene assay; assay type: functional, organism-based; details: Severe acute respiratory syndrome coronavirus 2, Wuhan-HU-1, HEK-293T
How it was run: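 This is a non-infectious Wuhan-Hu-1 replicon system, not infectious virus. Replicon RNA was electroporated into 293T cells, which were then incubated for 30 h with compound at 2, 0.5, 0.1 and 0.02 µM or with 0.1% DMSO. Read-out was luciferase activity. Values are mean ± SD.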

[12] = Safety index, ratio of CC50 for cytotoxicity against human HEK293T cells to EC50 for antiviral activity against SARS-CoV-2 Wuhan-HU-1 infected in HEK293T cells; assay type: toxicity, cell-based; details: read-out: Ratio CC50/EC50
How it was run: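 In vitro safety index was calculated as the 293T CC50 divided by the SARS-CoV-2 replicon EC50.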

[13] = Inhibition of MERS-CoV 3CLpro using FAM-SAVLQ as substrate preincubated with enzyme for 1 hr followed by susbtrate addition and measured after 1 hr by FRET assay; set-up: species or system Middle East respiratory syndrome-related coronavirus

Sequence of Cathepsin D (P07339 65-162 limits assumed): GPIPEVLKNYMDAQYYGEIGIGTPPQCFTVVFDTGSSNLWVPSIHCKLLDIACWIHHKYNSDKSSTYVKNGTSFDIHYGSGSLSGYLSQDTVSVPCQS
Sequence of Cathepsin D (P07339 169-412 limits assumed): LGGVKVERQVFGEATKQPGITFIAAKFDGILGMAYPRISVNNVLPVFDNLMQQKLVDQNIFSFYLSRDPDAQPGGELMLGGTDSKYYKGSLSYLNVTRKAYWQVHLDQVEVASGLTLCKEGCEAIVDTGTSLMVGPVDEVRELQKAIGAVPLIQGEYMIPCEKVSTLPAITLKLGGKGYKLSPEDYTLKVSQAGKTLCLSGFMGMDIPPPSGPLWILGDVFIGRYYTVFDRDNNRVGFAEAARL
Sequence of Procathepsin L (P07711 whole entry): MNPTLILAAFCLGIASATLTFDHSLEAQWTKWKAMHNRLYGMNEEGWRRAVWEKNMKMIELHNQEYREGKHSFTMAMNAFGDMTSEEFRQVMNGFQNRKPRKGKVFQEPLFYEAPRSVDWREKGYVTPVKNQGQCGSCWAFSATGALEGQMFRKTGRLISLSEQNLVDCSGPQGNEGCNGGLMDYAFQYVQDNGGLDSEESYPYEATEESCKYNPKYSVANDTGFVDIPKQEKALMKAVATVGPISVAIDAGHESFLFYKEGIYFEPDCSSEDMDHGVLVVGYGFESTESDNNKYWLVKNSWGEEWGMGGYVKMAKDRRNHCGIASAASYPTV

With `CC(C)C[C@H](NC(=O)OCC(C)(C)Oc1ccc(F)cc1)C(=O)N[C@H](C=O)C[C@@H]1CCNC1=O` the EC50 [1] was 70 nM, the IC50 [2] was > 50 µM and the CC50 at 72 h [3] was > 50 µM. The IC50 [4] was > 50 µM, the IC50 [5] was > 50 µM and the IC50 [6] was 30 nM. For the same compound, the IC50 [7] was > 50 µM, the IC50 [8] was 1900 nM and the IC50 [9] was > 50 µM. For the same compound, the IC50 [10] was 220 nM.

In the case of `[2H]C([2H])(OC(=O)N[C@@H](CC(C)C)C(=O)N[C@H](C=O)C[C@@H]1CCNC1=O)C(C)(C)Oc1ccc(Cl)cc1`, the EC50 [1] is reported as 100 nM, the IC50 [2] is reported as > 50 µM and the CC50 at 72 h [3] is reported as > 50 µM. The IC50 [4] was > 50 µM, the EC50 [11] was 15 nM and the IC50 [5] was > 50 µM. For the same compound, the IC50 [6] was 40 nM, the IC50 [7] was > 50 µM and the selectivity ratio [12] was 3330. For the same compound, the IC50 [8] was 800 nM, the IC50 [9] was > 50 µM and the IC50 [10] was 170 nM.

For `CC(C)C[C@H](NC(=O)OCC(C)(C)Sc1cccc(Cl)c1)C(=O)N[C@H](C=O)C[C@@H]1CCNC1=O`, the EC50 [1] was 190 nM, the IC50 [2] was > 50 µM and the IC50 [13] was 110 nM. The CC50 at 72 h [3] was > 50 µM, the IC50 [4] was > 50 µM and the EC50 [11] was 10 nM. For the same compound, the IC50 [5] was > 50 µM, the IC50 [6] was 30 nM and the IC50 [7] was > 50 µM. The selectivity ratio [12] was 3330, the IC50 [8] was 1400 nM and the IC50 [9] was > 50 µM. For the same compound, the IC50 [10] was 150 nM.

With `CC(C)C[C@H](NC(=O)OCC(C)(C)Sc1ccccc1)C(=O)N[C@H](C#N)C[C@@H]1CCNC1=O` the EC50 [1] was 1320 nM, the IC50 [2] was > 50 µM and the IC50 [13] was 410 nM. For the same compound, the CC50 at 72 h [3] was > 50 µM, the IC50 [4] was > 50 µM and the EC50 [11] was 60 nM. The IC50 [5] was > 50 µM, the IC50 [6] was 30 nM and the IC50 [7] was > 50 µM. For the same compound, the IC50 [8] was 2600 nM, the IC50 [9] was > 50 µM and the IC50 [10] was 490 nM.

For `CC(C)C[C@H](NC(=O)OCC(C)(C)Oc1cccc(Cl)c1)C(=O)N[C@H](C=O)C[C@@H]1CCNC1=O`, the EC50 [1] was 60 nM, the IC50 [2] was > 50 µM and the CC50 at 72 h [3] was > 50 µM. The IC50 [4] was > 50 µM, the EC50 [11] was 13 nM and the IC50 [5] was > 50 µM. For the same compound, the IC50 [6] was 20 nM, the IC50 [7] was > 50 µM and the selectivity ratio [12] was 3330. For the same compound, the IC50 [8] was 900 nM, the IC50 [9] was > 50 µM and the IC50 [10] was 190 nM.

In the case of `CC(C)C[C@H](NC(=O)OCC(C)(C)Sc1ccccc1)C(=O)N[C@H](C=O)C[C@@H]1CCNC1=O`, the EC50 [1] is reported as 80 nM, the IC50 [2] is reported as > 50 µM and the IC50 [13] is reported as 80 nM. The CC50 at 72 h [3] was > 50 µM, the IC50 [4] was > 50 µM and the EC50 [11] was 12 nM. The IC50 [5] was > 50 µM, the IC50 [6] was 30 nM and the IC50 [7] was > 50 µM. The selectivity ratio [12] was 3330, the IC50 [8] was 1900 nM and the IC50 [9] was > 50 µM. For the same compound, the IC50 [10] was 70 nM.

For `[2H]C([2H])(OC(=O)N[C@@H](CC(C)C)C(=O)N[C@H](C=O)C[C@@H]1CCNC1=O)C(C)(C)Sc1ccccc1`, the EC50 [1] was 100 nM, the IC50 [2] was > 50 µM and the IC50 [13] was 60 nM. For the same compound, the CC50 at 72 h [3] was > 50 µM, the IC50 [4] was > 50 µM and the EC50 [11] was 11 nM. The IC50 [5] was > 50 µM, the IC50 [6] was 30 nM and the IC50 [7] was > 50 µM. The selectivity ratio [12] was 3330, the IC50 [8] was 2000 nM and the IC50 [9] was > 50 µM. The IC50 [10] was 200 nM.

In the case of `CC(C)C[C@H](NC(=O)OCC(C)(C)Sc1ccccc1)C(=O)N[C@@H](C[C@@H]1CCNC1=O)C(=O)C(=O)NC1CC1`, the EC50 [1] is reported as 710 nM, the IC50 [2] is reported as > 50 µM and the CC50 at 72 h [3] is reported as > 50 µM. For the same compound, the IC50 [4] was > 50 µM, the EC50 [11] was 50 nM and the IC50 [5] was > 50 µM. The IC50 [6] was 40 nM, the IC50 [7] was > 50 µM and the IC50 [8] was 2000 nM. The IC50 [9] was > 50 µM and the IC50 [10] was 210 nM.
